Data set [1] can be described thus: Antioxidant activity assessed as DPPH radical scavenging activity after 30 mins by plate reader analysis. The data set is classed as physicochemical. Particulars: for Activity: 0.5 h. The method, boiled down: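 DPPH radical (150 μM in MeOH, 180 μL) mixed with 20 μL compound in water (solutions 62.5–1000 μM); 30 min, room temperature, dark; absorbance 490 nm. Sample-only blanks in MeOH; water+DPPH and water+MeOH references. Vitamin C as positive control. Scavenging % from corrected absorbances; EC50 by nonlinear regression; triplicate, mean ± SD.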
Background: Loss of DPPH colour is used to gauge radical scavenging.

Data set [2] can be described thus: Potency index, ratio of vitamin C EC50 to compound EC50 for DPPH radical scavenging activity.

Structures are written as SMILES. pEC50: −log10 of the molar value.

As for `O=C(O)[C@@H]1Cc2cc(O)c(O[C@@H]3O[C@H](CO[C@@H]4O[C@H](CO)[C@@H](O)[C@H](O)[C@H]4O)[C@@H](O)[C@H](O)[C@H]3O)cc2N1C(=O)/C=C/c1ccc(O)cc1`, in data set [1], the negative-log EC50 (pEC50) – broadly, −log10 of the EC50, conventionally taken in molar units – was 4.37 and the Activity result is “Dose-dependent effect”.
On the same counts, the results for `COc1cc(/C=C/C(=O)N2c3cc(O[C@@H]4O[C@H](CO[C@@H]5O[C@H](CO)[C@@H](O)[C@H](O)[C@H]5O)[C@@H](O)[C@H](O)[C@H]4O)c(O)cc3C[C@H]2C(=O)O)ccc1O` are 4.40 and “Dose-dependent effect”.
The matching figures for `COc1cc(/C=C/C(=O)OC[C@H]2O[C@@H](OC[C@H]3O[C@@H](Oc4cc5c(cc4O)C[C@@H](C(=O)O)N5C(=O)/C=C/c4ccc(O)cc4)[C@H](O)[C@@H](O)[C@@H]3O)[C@H](O)[C@@H](O)[C@@H]2O)ccc1O`: 4.45 and “Dose-dependent effect”.
Take `COc1cc(/C=C/C(=O)N2c3cc(O[C@@H]4O[C@H](CO[C@@H]5O[C@H](CO)[C@@H](O)[C@H](O)[C@H]5OC(=O)/C=C/c5ccc(O)c(O)c5)[C@@H](O)[C@H](O)[C@H]4O)c(O)cc3C[C@H]2C(=O)O)ccc1O`: in data set [1], the negative logarithm of the EC50 (pEC50) was 4.79 and the Activity result is reported as “Dose-dependent effect”. The Ratio EC50 in data set [2] worked out at 2.
Regarding `COc1cc(/C=C/C(=O)N2c3cc(O[C@@H]4O[C@H](CO)[C@@H](O)[C@H](O)[C@H]4O)c(O)cc3C[C@H]2C(=O)O)ccc1O`, in data set [1], the negative-log EC50 (pEC50) is 4.45 and the Activity result is “Dose-dependent effect”.
As for `COc1cc(/C=C/C(=O)N2c3cc(O[C@@H]4O[C@H](CO[C@@H]5O[C@H](CO)[C@@H](O)[C@H](O)[C@H]5O)[C@@H](O)[C@H](O)[C@H]4O)c(O)cc3C[C@H]2C(=O)O)ccc1O[C@@H]1O[C@H](CO)[C@@H](O)[C@H](O)[C@H]1O`, in data set [1], the negative logarithm of the EC50 (pEC50) was 4.39 and the Activity entry is reported as “Dose-dependent effect”.
Regarding `COc1cc(/C=C/C(=O)O[C@H]2[C@H](OC[C@H]3O[C@@H](Oc4cc5c(cc4O)C[C@@H](C(=O)O)N5C(=O)/C=C/c4ccc(O[C@@H]5O[C@H](CO)[C@@H](O)[C@H](O)[C@H]5O)cc4)[C@H](O)[C@@H](O)[C@@H]3O)O[C@H](CO)[C@@H](O)[C@@H]2O)ccc1O`, in data set [1], the negative-log EC50 (pEC50) is 4.50 and the Activity entry was “Dose-dependent effect”.
Regarding `COc1cc(/C=C/C(=O)N2c3cc(O[C@@H]4O[C@H](CO)[C@@H](O)[C@H](O)[C@H]4O)c(O)cc3C[C@H]2C(=O)O)ccc1O[C@@H]1O[C@H](CO)[C@@H](O)[C@H](O)[C@H]1O`, in data set [1], the pEC50 was 4.46 and the Activity entry is listed as “Dose-dependent effect”.
The matching figures for `COc1cc(/C=C/C(=O)O[C@H]2[C@H](OC[C@H]3O[C@@H](Oc4cc5c(cc4O)C[C@@H](C(=O)O)N5C(=O)/C=C/c4ccc(O)c(OC)c4)[C@H](O)[C@@H](O)[C@@H]3O)O[C@H](CO)[C@@H](O)[C@@H]2O)ccc1O`: 4.56 and “Dose-dependent effect”.
As for `O=C(O)[C@@H]1Cc2cc(O)c(O[C@@H]3O[C@H](CO)[C@@H](O)[C@H](O)[C@H]3O)cc2N1C(=O)/C=C/c1ccc(O[C@@H]2O[C@H](CO)[C@@H](O)[C@H](O)[C@H]2O)cc1`, in data set [1], the pEC50 was 4.42 and the Activity entry is recorded as “Dose-dependent effect”.
Take `O=C(/C=C/c1ccc(O)c(O)c1)O[C@H]1[C@H](OC[C@H]2O[C@@H](Oc3cc4c(cc3O)C[C@@H](C(=O)O)N4C(=O)/C=C/c3ccc(O)cc3)[C@H](O)[C@@H](O)[C@@H]2O)O[C@H](CO)[C@@H](O)[C@@H]1O`: in data set [1], the pEC50 is 4.82 and the Activity result is recorded as “Dose-dependent effect”. In data set [2], the Ratio EC50 came out at 2.
Turning to `O=C(O)[C@@H]1Cc2cc(O)c(O[C@@H]3O[C@H](CO)[C@@H](O)[C@H](O)[C@H]3O)cc2N1C(=O)/C=C/c1ccc(O)cc1`, in data set [1], the pEC50 was 4.45 and the Activity entry is recorded as “Dose-dependent effect”.
As to `COc1cc(/C=C/C(=O)O[C@H]2[C@H](OC[C@H]3O[C@@H](Oc4cc5c(cc4O)C[C@@H](C(=O)O)N5C(=O)/C=C/c4ccc(O)cc4)[C@H](O)[C@@H](O)[C@@H]3O)O[C@H](CO)[C@@H](O)[C@@H]2O)ccc1O`, in data set [1], the negative-log EC50 (pEC50) is 4.54 and the Activity result was “Dose-dependent effect”.
Take `O=C1O[C@H]([C@@H](O)CO)C(O)=C1O` [ASCORBIC ACID]: the negative logarithm of the EC50 (pEC50) in data set [1] was 4.52.
For the compound `O=C(O)[C@@H]1Cc2cc(O)c(O[C@@H]3O[C@H](CO[C@@H]4O[C@H](CO)[C@@H](O)[C@H](O)[C@H]4O)[C@@H](O)[C@H](O)[C@H]3O)cc2N1C(=O)/C=C/c1ccc(O[C@@H]2O[C@H](CO)[C@@H](O)[C@H](O)[C@H]2O)cc1`, in data set [1], the pEC50 is 4.36 and the Activity result is “Dose-dependent effect”.

The values are drawn from ChEMBL document CHEMBL3739360, “Indoline Amide Glucosides from Portulaca oleracea: Isolation, Structure, and DPPH Radical Scavenging Activity” (J Nat Prod, 2015).
